Reference: ChEMBL document CHEMBL1133676, “Synthesis and hypolipidemic and antiplatelet activities of alpha-asarone isomers in humans (in vitro), mice (in vivo), and rats (in vivo)” (2000)

Columns and labels:
Assay type in all cases: functional
Rattus norvegicus [1] = experiment: LDL (low density lipoproteins) cholesterol level in Wistar male rats at a dose of 80 mg/kg
Outline: (§1)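 Compounds in oil (5 mL/kg) were given by gastric intubation once daily, at 80 mg/kg or 150 mg/kg for clofibrate. Rats were then fasted 16 h […], and serum lipids were measured spectrophotometrically with kits; Student's t-test.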

Rattus norvegicus [2] = experiment: Total cholesterol level in Wistar male rats administered at a dose of 80 mg/kg
Outline: (§2)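 Agents in oil (5 mL/kg) were given once daily by gastric intubation. Doses were 80 mg/kg for test agents and 150 mg/kg for the positive control; chow-fed and vehicle-oil groups served as controls. After a 16 h fast and ether anesthesia, ocular-puncture blood was drawn. Serum lipids were measured by kit spectrophotometry; Student's t-test, n = 9–10.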

Rattus norvegicus [3] = experiment: Triglyceride level in Wistar male rats administered at a dose of 80 mg/kg; outline: as §2
Rattus norvegicus [4] = experiment: HDL (high density lipoproteins) cholesterol level in Wistar male rats at a dose of 80 mg/kg; outline: as §2
Mus musculus [5] = experiment: Effect on acute pulmonary thromboembolism in mice at 100 mg/kg
Outline: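 Male Swiss mice (29.4 ± 2.6 g) received a single ip dose 1 h before a rapid tail-vein injection of collagen (25 μg/mouse) plus epinephrine (27 μg/mouse) in 0.154 M NaCl. Asarones were given in miglyol 812, and ketorolac in DMSO/Sörensen phosphate buffer pH 7.0, at 0.1 mL/10 g. Death or paralysis was scored within 10 min and reported as % protected versus vehicle controls; χ² test.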

Mus musculus [6] = experiment: Effect on acute pulmonary thromboembolism in mice at 100 mg/kg expressed as no. of killed or paralyzed to no. of tested observed after 10 min
Outline: (§3)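 Male Swiss mice (29.4 ± 2.6 g) were given a single ip dose 1 h before a rapid tail-vein injection of collagen (25 μg/mouse) plus epinephrine (27 μg/mouse) in 0.154 M NaCl. Vehicles were miglyol 812 for asarones, or DMSO with Sörensen phosphate buffer pH 7.0 for ketorolac, at 0.1 mL/10 g. Death or paralysis was scored within 10 min; controls received vehicle only; χ² test.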

Rattus norvegicus [7] = experiment: Triglyceride level in Wistar male rats at a dose of 80 mg/kg; outline: as §1
Rattus norvegicus [8] = experiment: Total cholesterol level in Wistar male rats at a dose of 80 mg/kg; outline: as §1
Rattus norvegicus [9] = organism: Rattus norvegicus; experiment: HDL (high density lipoproteins) cholesterol level in Wistar male rats; outline: as §2
Rattus norvegicus [10] = organism: Rattus norvegicus; experiment: Cholesterol level in Wistar male rats; outline: as §2
Rattus norvegicus [11] = organism: Rattus norvegicus; experiment: Triglyceride level in Wistar male rats; outline: as §2
Rattus norvegicus [12] = organism: Rattus norvegicus; experiment: LDL (low density lipoproteins) cholesterol level in Wistar male rats; outline: as §1
Homo sapiens [13] = organism: Homo sapiens; experiment: In vitro inhibition of human platelet aggregation induced by 10 uM ADP after incubation at 200 uM
Outline: (§4)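 Born turbidimetric assay in citrated platelet-rich plasma from healthy male volunteers, with platelet-poor plasma set as 100% transmission. Agents in 95% ethanol were preincubated with PRP for 2 min at 37 °C, stirred at 1000 rpm.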

Mus musculus [14] = experiment: Effect on acute pulmonary thromboembolism in mice at 25 mg/kg expressed as no. of killed or paralyzed to no. of tested observed after 10 min
Homo sapiens [15] = organism: Homo sapiens; experiment: In vitro inhibition of human platelet aggregation induced by 10 uM ADP after incubation at 250 uM; outline: as §4
Mus musculus [16] = experiment: Effect on acute pulmonary thromboembolism in mice at 25 mg/kg
Homo sapiens [17] = organism: Homo sapiens; experiment: In vitro inhibition of human platelet aggregation induced by 10 uM ADP after incubation at 150 uM; outline: as §4
Homo sapiens [18] = organism: Homo sapiens; experiment: In vitro inhibition of human platelet aggregation induced by 10 uM ADP after incubation at 100 uM; outline: as §4
Rattus norvegicus [19] = experiment: LDL (low density lipoproteins) cholesterol level in Wistar male rats at 150 mg/kg; outline: as §1
Rattus norvegicus [20] = experiment: Triglyceride level in Wistar male rats at a dose of 150 mg/kg; outline: as §2
Rattus norvegicus [21] = experiment: HDL (high density lipoproteins) cholesterol level in Wistar male rats at 150 mg/kg; outline: as §2
Rattus norvegicus [22] = experiment: Total cholesterol level in Wistar male rats at a dose of 150 mg/kg; outline: as §2
Mus musculus [23] = experiment: Effect on acute pulmonary thromboembolism in mice at 50 mg/kg; outline: as §3
Homo sapiens [24] = organism: Homo sapiens; experiment: In vitro inhibition of human platelet aggregation induced by 10 uM ADP after incubation at 300 uM; outline: as §4
Mus musculus [25] = experiment: Effect on acute pulmonary thromboembolism in mice at 50 mg/kg expressed as no. of killed or paralyzed to no. of tested observed after 10 min; outline: as §3

Row | SMILES | LDL cholesterol (Rattus norvegicus [1]) [mg/dL] | Total cholesterol (Rattus norvegicus [2]) [mg/dL] | Triglyceride level (Rattus norvegicus [3]) [mg/dL] | HDL cholesterol (Rattus norvegicus [4]) [mg/dL] | Protected (Mus musculus [5]) [%] | No. of killed or paralyzed (Mus musculus [6]) | also measured
1 | C/C=C/c1c(OC)cc(OC)cc1OC.CC(C)CCC[C@@H](C)[C@H]1CC[C@H]2[C@@H]3CC=C4C[C@@H](O)CC[C@]4(C)[C@H]3CC[C@]12C | 36.9 | 98.1 | 116 | 37.9 | – | – | –
2 | C/C=C/c1c(OC)ccc(OC)c1OC.CC(C)CCC[C@@H](C)[C@H]1CC[C@H]2[C@@H]3CC=C4C[C@@H](O)CC[C@]4(C)[C@H]3CC[C@]12C | 48.2 | 115 | 162 | 30.2 | – | – | –
3 | C/C=C/c1ccc(OC)c(OC)c1OC | – | – | – | – | 0 | 14 | –
4 | C/C=C/c1cc(OC)c(OC)cc1OC.CC(C)CCC[C@@H](C)[C@H]1CC[C@H]2[C@@H]3CC=C4C[C@@H](O)CC[C@]4(C)[C@H]3CC[C@]12C [ALPHAASARONE AND CHOLESTEROL] | 24.4 | – | – | 45.5 | – | – | Triglyceride level (Rattus norvegicus [7]): 219.3; Total cholesterol (Rattus norvegicus [8]): 113.6 mg/kg
5 | CC(C)CCC[C@@H](C)[C@H]1CC[C@H]2[C@@H]3CC=C4C[C@@H](O)CC[C@]4(C)[C@H]3CC[C@]12C [CHOLESTEROL] | – | – | – | – | – | – | HDL cholesterol (Rattus norvegicus [9]): 29 mg/dL; Total cholesterol (Rattus norvegicus [10]): 111 mg/dL; Triglyceride level (Rattus norvegicus [11]): 125 mg/dL; LDL cholesterol (Rattus norvegicus [12]): 43.2 mg/dL
6 | CC(=O)Oc1ccccc1C(=O)O [ASPIRIN] | – | – | – | – | – | – | Inhibition (Homo sapiens [13]): 48.5%; No. of killed or paralyzed (Mus musculus [14]): 28; Inhibition (Homo sapiens [15]): 56.4%; Protected (Mus musculus [16]): 45%; Inhibition (Homo sapiens [17]): 37.1%; Inhibition (Homo sapiens [18]): 31.2%
7 | C/C=C/c1cc(OC)c(OC)c(OC)c1.CC(C)CCC[C@@H](C)[C@H]1CC[C@H]2[C@@H]3CC=C4C[C@@H](O)CC[C@]4(C)[C@H]3CC[C@]12C | 19.8 | 93.4 | 136 | 45.3 | – | – | –
8 | O=C(c1ccccc1)c1ccc2n1CCC2C(=O)O (configuration not stated) [KETOROLAC] | – | – | – | – | 33 | 16 | –
9 | C/C=C/c1cc(OC)c(OC)c(OC)c1 | – | – | – | – | 19 | 17 | –
10 | C/C=C/c1ccc(OC)c(OC)c1OC.CC(C)CCC[C@@H](C)[C@H]1CC[C@H]2[C@@H]3CC=C4C[C@@H](O)CC[C@]4(C)[C@H]3CC[C@]12C | 30.1 | 96.6 | 125 | 42.8 | – | – | –
11 | CC(C)CCC[C@@H](C)[C@H]1CC[C@H]2[C@@H]3CC=C4C[C@@H](O)CC[C@]4(C)[C@H]3CC[C@]12C.CCOC(=O)C(C)(C)Oc1ccc(Cl)cc1 [CLOFIBRATE + CHOLESTEROL] | – | – | – | – | – | – | LDL cholesterol (Rattus norvegicus [19]): 46.1 mg/dL; Triglyceride level (Rattus norvegicus [20]): 91.6 mg/dL; HDL cholesterol (Rattus norvegicus [21]): 22.1 mg/dL; Total cholesterol (Rattus norvegicus [22]): 85.8 mg/dL
12 | C/C=C/c1cc(OC)cc(OC)c1OC.CC(C)CCC[C@@H](C)[C@H]1CC[C@H]2[C@@H]3CC=C4C[C@@H](O)CC[C@]4(C)[C@H]3CC[C@]12C | 35.8 | 97.9 | 140 | 39.2 | – | – | –
13 | C/C=C/c1cc(OC)c(OC)cc1OC [TRANS-ASARONE] | – | – | – | – | 44 | 10 | Inhibition (Homo sapiens [13]): 40.3%; Inhibition (Homo sapiens [15]): 30.3%; Protected (Mus musculus [23]): 0%; Inhibition (Homo sapiens [17]): 14.7%; Inhibition (Homo sapiens [24]): 47%; Inhibition (Homo sapiens [18]): 4%; No. of killed or paralyzed (Mus musculus [25]): 13
14 | C/C=C/c1c(OC)cc(OC)cc1OC | – | – | – | – | 25 | 30 | Inhibition (Homo sapiens [13]): 31%; Inhibition (Homo sapiens [15]): 7.5%; Inhibition (Homo sapiens [17]): 19%; Inhibition (Homo sapiens [24]): 17.5%; Inhibition (Homo sapiens [18]): 15.9%
15 | C/C=C/c1cc(OC)cc(OC)c1OC | – | – | – | – | 52 | 12 | Inhibition (Homo sapiens [13]): 35.4%; Inhibition (Homo sapiens [15]): 38.3%; Inhibition (Homo sapiens [17]): 25.4%; Inhibition (Homo sapiens [24]): 38.3%; Inhibition (Homo sapiens [18]): 13%
